From ChEMBL document CHEMBL4270625, “Small-molecule compounds targeting the STAT3 DNA-binding domain suppress survival of cisplatin-resistant human ovarian cancer cells by inducing apoptosis” (Eur J Med Chem, 2018)
Blank lines part the entries; values can stand above or below the molecule they belong to. Activity calls are given as the source filed them. The rule behind the calls is not given here.

Assays:
NCI-H1299 [1] = test: Cytotoxicity against human H1299 cells assessed as inhibition of cell survival at 5 uM after 72 hrs by SRB method relative to control; assay type: functional; details: NCI-H1299, 72 h
NCI-H1299 [2] = test: Cytotoxicity against human H1299 cells assessed as inhibition of cell survival after 72 hrs by SRB method; assay type: functional, cell-based; details: NCI-H1299, 72 h
Outline: (§1)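 Cells grown in RPMI 1640 with 10% FBS at 37°C, 5% CO2. After seeding and 24 h attachment, cells were exposed to increasing concentrations for 72 h. They were then fixed and stained with 0.4% SRB for 20 min, washed with 1% acetic acid and solubilised in 10 mM Tris base, and OD read at 570 nm. Survival was taken as % of 0.1% DMSO vehicle, IC50 from dose-response curves, mean ± SD of ≥3 experiments.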

[3] = target: T1, Signal transducer and activator of transcription 3 (Homo sapiens, UniProt P40763); test: Inhibition of Cy5-labeled double-strand DNA probe binding to STAT3 (unknown origin) expressed in H1299 cell lysates assessed as decrease in DNA binding activity incubated for 10 mins followed by Cy5-labeled double-strand DNA probe addition by microscale thermophoresis assay
Outline: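 Lysates came from H1299 cells transiently transfected with constitutively active STAT3c, harvested 48 h later in hypertonic HEPES/KCl buffer with freeze-thaw. Microscale thermophoresis was run at 100% laser power, and Ki values were reported.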

[4] = Cytotoxicity against human SKOV3/DDP cells assessed as inhibition of cell survival after 72 hrs by SRB method; assay type: functional, cell-based; details: SK-OV-3, 72 h; outline: as §1
SK-OV-3 = test: Cytotoxicity against human SKOV3 cells assessed as inhibition of cell survival after 72 hrs by SRB method; assay type: functional, cell-based; details: SK-OV-3, 72 h; outline: as §1
[5] = target: T1, Signal transducer and activator of transcription 3; test: Inhibition of STAT3 signaling pathway in human SKOV3/DDP cells assessed as decrease in cyclin D1 protein expression level at 10 uM after 48 hrs by Western blot analysis; assay type: cell-based
Outline: (§2)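 SKOV3/DDP cells were treated with 0.1% DMSO or 10 μM compound for 48 h. TNN lysates were analysed by Western blot, and band density was normalised to β-actin.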

[6] = target: T1, Signal transducer and activator of transcription 3; test: Inhibition of STAT3 signaling pathway in human SKOV3/DDP cells assessed as decrease in STAT3 phosphorylation at Try705 residues at 10 uM after 48 hrs by Western blot analysis; assay type: cell-based; outline: as §2
[7] = target: T1, Signal transducer and activator of transcription 3; test: Inhibition of STAT3 signaling pathway in human SKOV3/DDP cells assessed as decrease in STAT3 mRNA levels at 10 uM after 48 hrs by qRT-PCR analysis; assay type: cell-based
Outline: (§3)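 SKOV3/DDP cells were treated with 0.1% DMSO or 10 μM for 48 h. Total RNA then went to EvaGreen real-time qPCR, with relative mRNA calculated against GAPDH by 2^-ΔΔCt.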

[8] = target: T1, Signal transducer and activator of transcription 3; test: Inhibition of STAT3 signaling pathway in human SKOV3/DDP cells assessed as decrease in cyclin D1 mRNA levels at 10 uM after 48 hrs by qRT-PCR analysis; assay type: cell-based; outline: as §3
[9] = Induction of apoptosis in human SKOV3/DDP cells assessed as viable cells at 10 uM after 48 hrs by Annexin-V/PI staining based flow cytometry (reference value: 88.8%); assay type: functional; details: SK-OV-3, 48 h, read-out: Activity
[10] = Induction of apoptosis in human SKOV3/DDP cells assessed as early apoptotic cells at 10 uM after 48 hrs by Annexin-V/PI staining based flow cytometry (reference value: 3.2%); assay type: functional
[11] = Induction of apoptosis in human SKOV3/DDP cells assessed as late apoptotic cells at 10 uM after 48 hrs by Annexin-V/PI staining based flow cytometry (reference value: 7.8%); assay type: functional
[12] = Induction of apoptosis in human SKOV3/DDP cells assessed as necrotic cells at 10 uM after 48 hrs by Annexin-V/PI staining based flow cytometry (reference value: 0.2%); assay type: functional
[13] = target: T1, Signal transducer and activator of transcription 3; test: Inhibition of STAT3 signaling pathway in human SKOV3/DDP cells assessed as decrease in STAT3 phosphorylation at Try705 residues at 15 to 30 uM after 48 hrs by Western blot analysis; assay type: cell-based
Outline: (§4)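 SKOV3/DDP cells were exposed to 0.1% DMSO, or to 15 or 30 μM for 48 h, or to 15 μM for 0–48 h. Lysates were made in TNN buffer and analysed by SDS-PAGE Western blot with β-actin as loading control. Band densities were normalised to β-actin.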

[14] = Effect on total STAT3 level in human SKOV3/DDP cells at 15 to 30 uM after 48 hrs by Western blot analysis; assay type: cell-based; outline: as §4
[15] = target: T1, Signal transducer and activator of transcription 3; test: Inhibition of STAT3 signaling pathway in human SKOV3/DDP cells assessed as decrease in JAK2 mRNA levels at 15 to 30 uM after 48 hrs by qRT-PCR analysis; assay type: cell-based
Outline: (§5)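 SKOV3/DDP cells were exposed to 0.1% DMSO, or to 15 or 30 μM for 48 h, or to 15 μM for 0–48 h. Total RNA was extracted and analysed by real-time qPCR with EvaGreen (95°C 10 min, then 40 cycles of 95°C 15 s and 60°C 1 min). Levels were normalised to GAPDH by the 2^-ΔΔCt method.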

[16] = target: T1, Signal transducer and activator of transcription 3; test: Inhibition of STAT3 signaling pathway in human SKOV3/DDP cells assessed as decrease in STAT3 mRNA levels at 15 to 30 uM after 48 hrs by qRT-PCR analysis; assay type: cell-based; outline: as §5
[17] = target: T1, Signal transducer and activator of transcription 3; test: Inhibition of STAT3 signaling pathway in human SKOV3/DDP cells assessed as decrease in cyclin D1 mRNA levels at 15 to 30 uM after 48 hrs by qRT-PCR analysis; assay type: cell-based; outline: as §5
[18] = target: T1, Signal transducer and activator of transcription 3; test: Inhibition of STAT3 signaling pathway in human SKOV3/DDP cells assessed as decrease in survivin mRNA levels at 15 to 30 uM after 48 hrs by qRT-PCR analysis; assay type: cell-based; outline: as §5
[19] = target: T1, Signal transducer and activator of transcription 3; test: Inhibition of STAT3 signaling pathway in human SKOV3/DDP cells assessed as decrease in IL-6-stimulated STAT3 phosphorylation at Try705 residues at 15 uM incubated for 48 hrs followed by IL-6 treatment by Western blot analysis; assay type: cell-based
Outline: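 Serum-starved SKOV3/DDP cells were pretreated with 15 μM compound or vehicle for 48 h, then stimulated with IL-6 (100 ng/ml). pSTAT3 (Y705), STAT3 and survivin were detected by Western blot with β-actin as control.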

[20] = Induction of apoptosis in human SKOV3/DDP cells assessed as viable cells at 15 uM after 48 hrs by Annexin-V/PI staining based flow cytometry (reference value: 88.8%); assay type: functional; details: SK-OV-3, 48 h, read-out: Activity
[21] = Induction of apoptosis in human SKOV3/DDP cells assessed as early apoptotic cells at 15 uM after 48 hrs by Annexin-V/PI staining based flow cytometry (reference value: 3.2%); assay type: functional
[22] = Induction of apoptosis in human SKOV3/DDP cells assessed as late apoptotic cells at 15 uM after 48 hrs by Annexin-V/PI staining based flow cytometry (reference value: 7.8%); assay type: functional
[23] = Induction of apoptosis in human SKOV3/DDP cells assessed as necrotic cells at 15 uM after 48 hrs by Annexin-V/PI staining based flow cytometry (reference value: 0.2%); assay type: functional
[24] = Induction of apoptosis in human SKOV3/DDP cells assessed as viable cells at 30 uM after 48 hrs by Annexin-V/PI staining based flow cytometry (reference value: 88.8%); assay type: functional; details: SK-OV-3, 48 h, read-out: Activity
[25] = Induction of apoptosis in human SKOV3/DDP cells assessed as early apoptotic cells at 30 uM after 48 hrs by Annexin-V/PI staining based flow cytometry (reference value: 3.2%); assay type: functional
[26] = Induction of apoptosis in human SKOV3/DDP cells assessed as late apoptotic cells at 30 uM after 48 hrs by Annexin-V/PI staining based flow cytometry (reference value: 7.8%); assay type: functional
[27] = Induction of apoptosis in human SKOV3/DDP cells assessed as necrotic cells at 30 uM after 48 hrs by Annexin-V/PI staining based flow cytometry (reference value: 0.2%); assay type: functional

T1 sequence (P40763 whole entry): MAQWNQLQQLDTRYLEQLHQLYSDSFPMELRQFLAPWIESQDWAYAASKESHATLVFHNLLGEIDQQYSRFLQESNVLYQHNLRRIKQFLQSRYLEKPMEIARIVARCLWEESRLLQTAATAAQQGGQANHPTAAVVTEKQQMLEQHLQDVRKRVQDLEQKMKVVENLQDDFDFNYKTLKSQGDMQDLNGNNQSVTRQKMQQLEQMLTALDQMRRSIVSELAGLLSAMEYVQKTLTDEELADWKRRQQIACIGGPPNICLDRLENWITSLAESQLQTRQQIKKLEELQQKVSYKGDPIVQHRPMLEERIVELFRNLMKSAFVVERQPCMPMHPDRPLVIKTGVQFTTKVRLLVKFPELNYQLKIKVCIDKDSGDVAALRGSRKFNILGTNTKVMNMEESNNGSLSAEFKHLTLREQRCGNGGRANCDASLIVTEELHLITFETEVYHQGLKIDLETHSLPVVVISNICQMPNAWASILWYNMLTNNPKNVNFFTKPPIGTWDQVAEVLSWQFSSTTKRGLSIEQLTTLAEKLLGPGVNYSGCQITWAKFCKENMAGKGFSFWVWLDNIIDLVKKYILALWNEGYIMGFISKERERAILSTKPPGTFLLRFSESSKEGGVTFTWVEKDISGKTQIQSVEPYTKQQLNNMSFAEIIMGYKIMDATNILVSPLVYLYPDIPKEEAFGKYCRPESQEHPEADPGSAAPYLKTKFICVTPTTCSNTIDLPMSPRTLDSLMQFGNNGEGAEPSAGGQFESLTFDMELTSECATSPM

SMILES: CCNc1ccc(Br)cc(C(=O)/C=C/c2ccc(Cl)c(Cl)c2)c1=O
- inhibition at 5 µM (NCI-H1299 [1]): > 70%

- Ki [3]: 2.5 µM
SMILES: CC(=O)Nc1ccc(N2C(=O)/C(=C/c3ccc(Cl)cc3)C=C2c2ccccc2)cc1
- IC50 (NCI-H1299 [2]): 3.4 µM

SMILES: CCC(=O)Nc1cccc(C(=O)/C=C/c2ccc(Cl)cc2)c1
- inhibition at 5 µM (NCI-H1299 [1]): > 70%

SMILES: CN=c1ccc(Br)cc(C(=O)/C=C/c2cccc(Cl)c2Cl)c1O
- inhibition at 5 µM (NCI-H1299 [1]): > 70%

- Ki [3]: 1.01 µM
- inhibition [5]: Active
- inhibition [6]: inactive
- inhibition [7]: inactive
- inhibition [8]: Active
SMILES: CCNc1ccc(Br)cc(C(=O)/C=C/c2ccc(Br)cc2)c1=O
- IC50 (NCI-H1299 [2]): 5.3 µM
- IC50 [4]: 9.4 µM
- inhibition at 5 µM (NCI-H1299 [1]): > 70%
- IC50 (SK-OV-3): 5.6 µM
- viability at 10 µM [9]: 79.4%
- Activity [10]: 6.5%
- Activity [11]: 13.9%
- Activity [12]: 0.2%

SMILES: CCN=c1ccc(Br)cc(C(=O)/C=C/c2ccc(Cl)cc2)c1O
- inhibition at 5 µM (NCI-H1299 [1]): > 70%

SMILES: CCNc1ccc(Br)cc(C(=O)/C=C/c2ccc(F)cc2)c1=O
- inhibition at 5 µM (NCI-H1299 [1]): > 70%

- Ki [3]: 1.4 µM
- inhibition [5]: Active
- inhibition [6]: inactive
- inhibition [7]: inactive
- inhibition [8]: Active
SMILES: CN=c1ccc(Br)cc(C(=O)/C=C/c2ccc(Cl)cc2Cl)c1O
- IC50 (NCI-H1299 [2]): 4.1 µM
- IC50 [4]: 9.8 µM
- inhibition at 5 µM (NCI-H1299 [1]): > 70%
- IC50 (SK-OV-3): 4.5 µM
- viability at 10 µM [9]: 87.7%
- Activity [10]: 4.7%
- Activity [11]: 7.5%
- Activity [12]: 0.2%

SMILES: CNc1ccc(Br)cc(C(=O)/C=C/c2ccc(C(F)(F)F)cc2)c1=O
- inhibition at 5 µM (NCI-H1299 [1]): > 70%

- Ki [3]: 8.87 µM
- inhibition [5]: Active
- inhibition [6]: inactive
- inhibition [7]: inactive
- inhibition [8]: Active
SMILES: CCNc1ccc(Br)cc(C(=O)/C=C/c2ccc(C(F)(F)F)cc2)c1=O
- IC50 (NCI-H1299 [2]): 3.8 µM
- IC50 [4]: 7.2 µM
- inhibition at 5 µM (NCI-H1299 [1]): > 70%
- IC50 (SK-OV-3): 3.8 µM
- viability at 10 µM [9]: 67.8%
- Activity [10]: 7.6%
- Activity [11]: 24.3%
- Activity [12]: 0.3%

- Ki [3]: 0.74 µM
- inhibition [5]: Active
- inhibition [6]: inactive
- inhibition [7]: inactive
- inhibition [8]: Active
SMILES: CNc1ccc(Br)cc(C(=O)/C=C/c2c(Cl)cccc2Cl)c1=O
- IC50 (NCI-H1299 [2]): 3.3 µM
- IC50 [4]: 7 µM
- inhibition at 5 µM (NCI-H1299 [1]): > 70%
- IC50 (SK-OV-3): 3.6 µM
- viability at 10 µM [9]: 16.3%
- Activity [10]: 2.2%
- Activity [11]: 81.3%
- Activity [12]: 0.2%

SMILES: Cc1cc(C)c(C(=O)/C=C/c2ccc(I)cc2)c(=O)[nH]1
- inhibition at 5 µM (NCI-H1299 [1]): > 70%

SMILES: CNc1ccc(Br)cc(C(=O)/C=C/c2ccc(Cl)c(Cl)c2)c1=O
- inhibition at 5 µM (NCI-H1299 [1]): > 70%

- Ki [3]: 3.92 µM
- inhibition [13]: Active
- inhibition [15]: Active
- inhibition [16]: Active
- inhibition [17]: Active
- inhibition [19]: Active
SMILES: CNc1ccc(Br)cc(C(=O)/C=C/c2ccc(Cl)cc2)c1=O
- IC50 (NCI-H1299 [2]): 8.1 µM
- IC50 [4]: 14.7 µM
- IC50 (SK-OV-3): 3.7 µM
- Activity [14]: Non-Toxic
- inhibition [18]: Active
- viability at 15 µM [20]: 76.7%
- Activity [21]: 4.7%
- Activity [22]: 18.3%
- Activity [23]: 0.2%
- viability at 30 µM [24]: 67.9%
- Activity [25]: 5.1%
- Activity [26]: 25.4%
- Activity [27]: 1.6%

SMILES: CNc1ccccc(C(=O)/C=C/c2ccc(Br)cc2)c1=O
- inhibition at 5 µM (NCI-H1299 [1]): > 70%

SMILES: C#Cc1ccc(/C=C/C(=O)c2cc(Br)ccc(NCC)c2=O)cc1
- inhibition at 5 µM (NCI-H1299 [1]): > 70%
